# Source: PubChem BioAssay (The Scripps Research Institute Molecular Screening Center)
# M1 ag – human M1 muscarinic receptor agonists, primary screen, Fluo-8 calcium fluorescence, CHO-K1 cells, HTS; Muscarinic acetylcholine receptor M1 (Homo sapiens), P11229; CHO-K1 hM1, agonist mode; 0% DMSO, 100% acetylcholine EC100; activation, % at 3 µM; 360,000 tested, 0.33% active;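 active = activation above the run's mean compound activation plus 3 SD, cut at about 16% in these data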;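 note: peak over basal fluorescence ratio within a 140 s kinetic read after compound addition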
# Target sequence (P11229 whole entry, looked up): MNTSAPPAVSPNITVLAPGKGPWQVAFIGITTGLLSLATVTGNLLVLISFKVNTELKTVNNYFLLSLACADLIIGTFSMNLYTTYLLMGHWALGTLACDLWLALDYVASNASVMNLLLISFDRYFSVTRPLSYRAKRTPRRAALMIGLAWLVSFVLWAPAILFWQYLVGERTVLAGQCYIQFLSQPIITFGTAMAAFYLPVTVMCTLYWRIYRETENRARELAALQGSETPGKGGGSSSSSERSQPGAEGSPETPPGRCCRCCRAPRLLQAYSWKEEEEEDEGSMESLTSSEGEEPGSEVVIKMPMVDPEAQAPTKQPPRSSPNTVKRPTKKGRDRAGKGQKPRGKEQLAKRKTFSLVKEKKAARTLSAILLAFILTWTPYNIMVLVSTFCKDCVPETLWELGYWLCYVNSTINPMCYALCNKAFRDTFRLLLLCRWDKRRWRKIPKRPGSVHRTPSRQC
# M5 antag – human M5 muscarinic receptor antagonists, primary screen, CHO cells, Fluo-8 calcium fluorescence. Muscarinic acetylcholine receptor M5 (Homo sapiens), P08912. CHO-hM5 cells, ACh EC80. inhibition, % at 3 µM. 360,000 tested, 0.59% active. AID 624040, 2012;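 active = inhibition above a per-plate cutoff, the mean of that plate's test compounds plus 3 SD, cut at about 27% in these data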;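 note: 0% = acetylcholine EC80 with DMSO and 100% = DMSO without agonist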
# CHRM1 antagonist – human M1 muscarinic receptor antagonists, primary screen, CHO-K1 cells, Fluo-8 calcium fluorescence, 1536-well | Muscarinic acetylcholine receptor M1 (Homo sapiens), P11229 | CHO-K1 hM1, ACh EC80 antagonist | 360,000 tested, 1.3% active | inhibition, % at 3 µM | AID 588852, 2011;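 active = percent inhibition above its own plate's cutoff, namely the mean of that plate's compound wells plus 3 SD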;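 note: peak over basal fluorescence ratio during 140 s after agonist addition; 0% = ACh EC80 plus DMSO and 100% = DMSO alone without agonist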
# M5 PAM – human M5 muscarinic receptor positive allosteric modulators, primary screen, CHO-K1 cells, Fluo-8 calcium fluorescence; activation, % at 3 µM; CHO-K1 hM5, ACh EC20 PAM; 0% = ACh EC20, 100% = ACh EC100; Muscarinic acetylcholine receptor M5 (Homo sapiens), P08912; 360,000 tested, 0.3% active;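 active = activation above the run cutoff, the mean activation of all test compounds plus 3 SD, cut at about 18% in these data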
#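 Assay system: CHO-K1 hM5 cells. Also added: acetylcholine at EC20 concentration, added after compound. Dosing: 3 µM, single dose. Times: compound preincubation 140 s before EC20 acetylcholine addition. Signal: Fluo-8 calcium fluorescence. Measure: % activation relative to EC20 and EC100 ACh responses. Repeats: singlicate, one well per test compound.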
# M5 ag – human M5 muscarinic receptor agonists, primary screen, CHO-K1 cells, Fluo-8 calcium fluorescence. Muscarinic acetylcholine receptor M5 (Homo sapiens), P08912. CHO-K1 hM5 cells; 0% DMSO wells, 100% maximal acetylcholine response. activation, % at 3 µM. 360,000 tested, 0.19% active. AID 624037, 2012;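 active = activation above the run's mean over test compounds plus 3 SD, cut at about 23% in these data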;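 note: signal is peak over basal fluorescence ratio across the kinetic read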
# CHRM1 PAM – human M1 muscarinic receptor positive allosteric modulators, primary screen, CHO-K1 cells, Fluo-8 calcium fluorescence, 1536-well | Muscarinic acetylcholine receptor M1 (Homo sapiens), P11229 | CHO-K1 hM1, ACh EC20; 0% = ACh EC20, 100% = maximal ACh | activation, % at 3 µM | 360,000 tested, 0.088% active | AID 588819, 2011; in the data active = activation above about 19%, passing the limit was not always enough
# * = called active by the depositor; · = no result shown. Hits are enriched below; roughly 2.2% of the tested compounds scored in any of these assays.
SMILES,M1 ag,M5 antag,CHRM1 antagonist,M5 PAM,M5 ag,CHRM1 PAM
CN(C(=O)Cn1c(Cl)nc2c1c(=O)n(C)c(=O)n2C)C1CCS(=O)(=O)C1 (configuration not stated),-1.5,-1.9,23.2*,-3.3,3.6,-10.1
FC(F)(F)c1cc(CCN2CCNC[C@@H]2CC2CCCCC2)cc(C(F)(F)F)c1,12.0,25.5,35.9*,-39.4,-10.9,-8.2
CCN1CCCC1CNC(=O)c1ccc(Sc2ccccc2Cl)c([N+](=O)[O-])c1 (configuration not stated),-8.2,7.4,99.0*,-28.7,-13.6,-26.0
Cc1cc(N2CCCC2)c(F)cc1/C=C\[N+](=O)[O-],28.1*,64.3*,19.9,-12.7,25.3*,9.0
CC(C)(C)OC(=O)CNC(=O)c1[nH]cnc1C(=O)Nc1ccc(CNC(=O)OC(C)(C)C)cc1,-0.1,22.6,52.5*,-33.8,6.7,-28.5
CN(C)CCOC1c2ccccc2CCc2ccc3ccccc3c21 (configuration not stated),-5.3,33.2*,53.0*,-30.4,-16.8,-23.7
CCOc1ccccc1/C=C/c1onc(C)c1S(=O)(=O)N1CCC(C(=O)NC(C)(C)C)CC1,-2.6,0.6,-12.6,4.7,-1.2,11.8
O=C(NC1CCCC1)C(c1ccc(F)cc1)N(Cc1ccccc1Cl)C(=O)CCl (configuration not stated),-6.2,7.2,-17.7,-0.5,-2.0,18.0
COc1ccc(/C=C2\CN(Cc3ccccc3)C/C(=C\c3ccc(OC)cc3OC)C2=O)c(OC)c1,0.3,20.3,29.2*,-22.1,3.0,-7.4
COc1ccc(Br)cc1/C(C)=N/NC1=NCCN1,68.2*,29.6*,79.4*,-16.9,46.7*,-14.4
O=C(Nc1nc(-c2cc(F)ccc2F)cs1)C1=NN(c2ccccc2)C(=O)CC1,-5.9,7.5,13.2,-4.8,-3.5,2.0
CCOc1cccc(C2C(C(=O)c3cccs3)=C(O)C(=O)N2Cc2cccnc2)c1 (configuration not stated),0.7,18.1,-2.9,28.7*,7.2,-0.9
CCC(C)[C@H]1CNCCN1CCc1cc(C(F)(F)F)cc(C(F)(F)F)c1 (some centres not stated),-2.6,-1.4,0.9,-9.9,-10.7,7.1
CCCCN1C(=O)C(CC(=O)NC2CCCC2)CC(C(=O)N(C(C)C)C(C)C)=C1C (configuration not stated),-1.6,3.7,-7.2,2.2,-0.4,1.0
COc1ccc(-c2cc(C(=O)N3CCN(c4ccccn4)CC3)c3ccccc3n2)cc1,-0.4,24.6,30.2*,-16.7,2.2,-10.4
COCc1cc(CN(C)C(=O)c2oc3c(F)cccc3c2C)[nH]n1,-2.2,24.3,-8.4,-8.7,-2.4,1.7
O=C(Nc1ccc(N2CCOCC2)cc1)c1cccc(S(=O)(=O)N2CCCCCC2)c1,-1.8,4.9,-3.4,-1.0,0.1,3.0
Cc1cccc(-c2ccc3c(c2)C2CC3CCN2)c1 (configuration not stated),-9.9,1.7,32.2,-8.0,-2.0,-27.1
O=C(Nc1nnc(SCc2ccc(F)cc2)s1)C1CC(=O)N(c2ccc3c(c2)OCCO3)C1 (configuration not stated),-7.8,-5.9,6.3,0.0,-3.8,-3.4
CC1=CC(C)(C)N(C(=O)c2ccc(F)cc2)c2cc3c(cc21)OCO3,17.6*,-1.3,10.2,0.8,18.5,8.3
O=C(N/C(=C/c1ccco1)C(=O)N1CCCCCC1)c1ccccc1,-2.0,2.6,-10.5,0.9,-0.1,12.1
CCOC(=O)C1CCc2c(ccc3ccccc23)N1CCC#N (configuration not stated),-1.3,29.2*,-3.1,-4.9,-1.5,1.3
CCOc1ccc(CN2CCN(Cc3cccn3-c3nccs3)CC2CCO)cc1 (configuration not stated),-8.6,3.5,0.7,2.4,-9.3,-3.5
CC(C)(C)OC(=O)NCc1ccc(CNC(=O)c2nc[nH]c2C(=O)NCc2ccc(CNC(=O)OC(C)(C)C)cc2)cc1,-1.0,1.0,2.0,-10.1,5.2,-2.6
COc1ccc(N2C(=O)CS(=O)C(c3ccccc3)C2=O)cc1 (configuration not stated),-8.2,-7.3,-2.3,5.1,-0.3,1.4
SMILES,M1 ag,M5 antag,CHRM1 antagonist,M5 PAM,M5 ag,CHRM1 PAM
COc1ccccc1C(=O)Nc1ccc(C(=O)N2CCCCC2)cc1,7.7,10.7,4.4,-5.9,-3.0,12.2
O=C(NC1CC1)c1ccc(C2SCC(=O)N2Cc2ccccc2)cc1 (configuration not stated),-10.8,2.4,-4.4,-6.6,-10.7,-2.4
CCC(=O)N1CCc2cc(S(=O)(=O)CCC(=O)NCc3cccc(OC)c3)ccc21,-3.7,1.1,51.2*,1.4,-5.6,2.7
CCOc1cc(CNCCO)cc(Br)c1OCc1ccccc1,-2.3,-12.5,0.5,-0.4,2.3,2.9
O=C(COc1ccc(-c2ccccc2)cc1)Nc1cccnc1,2.4,26.4,38.8*,-29.9,5.7,-13.7
COc1ccc(C[C@@H]2CN3C(=NC[C@@H]3C)N2CCNC(=O)c2ccc(C)c(Br)c2)cc1,-12.9,-3.3,40.5*,-9.9,-10.9,-37.3
COc1cccc(-c2nnc(SCC(=O)Nc3ccc(S(N)(=O)=O)cc3)n2C)c1,-4.4,5.0,1.3,-4.0,-0.5,-0.5
Nc1ccc2c(c1)Cc1cc([N+](=O)[O-])ccc1-2,5.1,28.2*,19.7,-12.4,34.5*,-12.1
CCOc1ccc2noc3c2c1C(=O)c1ccccc1-3,21.5*,9.8,5.7,-4.5,10.4,-0.2
CCCN1CCC(=O)N(CCSc2ccc(OC)cc2)CC1,-9.4,-9.8,5.7,18.6*,2.7,-3.8
COCC(=O)N1CCC(Oc2ccc(C(=O)NC3Cc4ccccc4C3)cc2)CC1,-2.4,7.8,-6.7,-5.2,-2.3,5.2
O=C(N/N=C/c1ccncc1)c1cccc(S(=O)(=O)Nc2ccc(Cl)cc2)c1,-1.3,11.9,-9.7,2.2,-0.2,6.7
Cc1ccc(C)c(NC(=O)CCc2nnc3ccc(NCc4ccco4)nn23)c1,-1.9,-2.2,-3.6,-1.4,-0.7,3.2
O=C(Nc1ccc(Br)c(C(F)(F)F)c1)c1ccccc1,-8.3,9.7,8.2,-15.7,-3.0,-19.2
COc1cc(C=C(C(C)=O)C(C)=O)ccc1O,0.2,-6.0,3.3,4.4,1.5,-9.3
Cc1cc([N+](=O)[O-])ccc1NC(=O)C(C)[n+]1ccccc1 (configuration not stated),-11.9,3.4,26.7*,-6.8,-5.2,-27.4
CCc1nc2ccc(C(=O)Nc3ccc(C(=O)N(C)C)cc3)cn2c1N(C)CCCc1ccccc1,-9.2,0.9,39.4*,3.2,18.9,-24.2
Cc1c(C(=O)NCc2ccc([N+](=O)[O-])cc2)sc(=O)n1Cc1ccc2c(c1)OCO2,18.7*,7.7,7.4,-13.2,24.9*,-17.0
